Data taken from PubChem BioAssay AID2178 (The Scripps Research Institute Molecular Screening Center, 2009).
In all, about 2,400 compounds went through this assay and fewer than 10 were called active. Only a sample is shown. Values without a mark were called inactive.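 Rule for the calls: active = average inhibition across replicates above the hit cutoff set in the earlier primary screen; inactive = the rest.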

These compounds were tested against Procathepsin L (Homo sapiens) (UniProt P07711) (assay: CTSL1 protease inhibition confirmation – biochemical, QFRET, triplicate, counter-screen for PFM18AAP inhibitor project (AID 2178;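 note: 0% = median of test compound wells and 100% = Z-Phe-Ala-diazomethylketone 1 µM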)). Settings: purified cathepsin L1, Z-Leu-Arg-MCA fluorescence; at 5.96 µM; active compounds read high.
Procedure, shortened: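 Test system: purified recombinant cathepsin L1 enzyme; measure: percent inhibition from fluorescence change; benchmarks: Z-Phe-Ala-diazomethylketone control wells; also added: Z-Leu-Arg-MCA fluorogenic substrate; incubation: 30 min compound preincubation, then 90 min with substrate, 25 °C; repeats: triplicate; measured by: fluorescence of released MCA at 0 and 90 min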

Procathepsin L (Homo sapiens), sequence (P07711 whole entry, looked up): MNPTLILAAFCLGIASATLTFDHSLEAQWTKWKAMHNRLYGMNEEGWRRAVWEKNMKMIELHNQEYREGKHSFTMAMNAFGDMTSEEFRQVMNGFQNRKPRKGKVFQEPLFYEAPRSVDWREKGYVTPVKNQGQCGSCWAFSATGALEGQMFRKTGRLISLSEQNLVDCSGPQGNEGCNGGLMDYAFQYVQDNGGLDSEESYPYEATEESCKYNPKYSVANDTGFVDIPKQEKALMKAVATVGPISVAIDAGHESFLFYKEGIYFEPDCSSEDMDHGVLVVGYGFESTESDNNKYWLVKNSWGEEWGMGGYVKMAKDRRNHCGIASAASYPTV

Row | SMILES | inhibition [%]
1 | CCN(CC)c1ccc(NC(=O)CCc2nnc3ccc(N4CCCCC4)nn23)c(C)c1 | 1.25
2 | c1ccc2sc(NN=C3CCCC3)nc2c1 | 0.11
3 | Cc1ccc(S(=O)(=O)N/N=C\c2cc3c(cc2[N+](=O)[O-])OCO3)cc1 | -3.66
4 | Cc1csc(NC(=O)NC2(C(F)(F)F)Oc3ccccc3O2)n1 | -4.56
5 | Cn1c(SCC(=O)N/N=C/c2ccc(O)c(O)c2)nc2ccccc21 | -2.42
6 | O=C(O)CCn1c(O)c(C=C2N=c3ccccc3=N2)sc1=S | 2.67
7 | NC(=O)c1c(NC(=O)CSc2nnc(-c3ccco3)n2N)sc2c1CCCC2 | -6.97
8 | O=C(Nn1cnnc1)c1cc(Cl)ccc1Cl | -2.58
9 | CC(C)C1N=C2c3ccccc3N=C(SCC(=O)c3ccc(O)c(O)c3)N2C1=O (stereo not drawn) | 6.47
10 | COc1ccc(OCc2nnc3n2N=C(c2ccccc2)C(CC(=O)O)S3)cc1 (stereo not drawn) | 0.71
11 | Cc1ccc(C)c(NC(=O)NNC(=O)c2ccc3ccccc3c2O)c1 | -3.43
12 | CNC(=S)NNC(=O)c1ccc(N(C)C)cc1 | 3.16
13 | CCN(CC)c1ccc(/C=N/Nc2nc(C)cc(C)n2)c(O)c1 | 4.21
14 | COc1ccc(OCc2n[nH]c(=S)n2N)cc1 | -6.49
15 | Cc1cc(C)nc(Nc2ncn[nH]2)n1 | -0.26
16 | O=C(Oc1ccc(Br)cc1C(=S)N1CCOCC1)c1cccc([N+](=O)[O-])c1 | -0.38
17 | Cc1ccc(-c2ccc(/C=C(\C#N)C(N)=S)o2)c([N+](=O)[O-])c1 | -0.99
18 | O=C(CN1CCN(c2ccc(O)cc2)CC1)Nc1ccc(-c2ccccc2)cc1 | -1.37
19 | Oc1ccc(/C=N/Nc2ccc(C(F)(F)F)cn2)cc1O | -2.87
20 | CCCc1nc2ccccc2c(=O)n1/N=C/c1ccc(O)c(O)c1 | -0.21
21 | Cc1cc(C)nc(NNC2=CC(=O)CC(C)(C)C2)n1 | -3.35
22 | CCN(CC)c1ccc2oc(=O)c(C)nc2c1 | -1.42
23 | COc1c(O)ccc2c1CN1CCc3cc4c(cc3C1C2)OCO4 (stereo not drawn) | -3.11

Row | SMILES | inhibition [%]
24 | CC(C)(C)c1nnc(N/N=C/c2ccc(O)cc2)n(N)c1=O | -5.72
25 | Oc1ccc(/C=N/NC2=NCCCCC2)c(O)c1 | 1.65
26 | CC(C)(C)C(=O)OCc1nc(-c2ccc(O)c(O)c2)cs1 | -4.53
27 | NC(=S)N/N=C/c1coc2cc(Cl)ccc2c1=O | 1.96
28 | CCn1ccnc1CNC(=O)CC1C(=O)NCCN1Cc1ccc(F)cc1Cl (stereo not drawn) | -3.42
29 | COc1cc(/C=N/NC(=S)Nc2cccnc2)cc(OC)c1O | -3.45
30 | Cn1c(=O)[nH]c(=O)c2c1[nH]c(=S)n2Cc1ccccc1 | -1.96
31 | CC1CCN(C(=O)c2ccc3c(c2)NC(=O)CN3)CC1 | -3.71
32 | O=C(O)c1cccc(NC(=S)N/N=C/c2c[nH]c3ccccc23)c1 | -2.87
33 | O=C(Nc1cccc([N+](=O)[O-])c1)Nn1cnnc1 | -5.02
34 | COc1cc(/C=N\Nc2ccc([N+](=O)[O-])cn2)ccc1OCC(=O)O | 6.51
35 | CC(C)c1ccc(NC(=S)NNc2ccc(Cl)c(C(=O)O)c2)cc1 | -5.45
36 | Cc1nc2ccc(S(=O)(=O)NCC(=O)O)cc2s1 | -0.46
37 | O=C(CSc1ncn[nH]1)Nc1ccnc2ccccc12 | -0.72
38 | CCOc1cccc(/C=N/NC(=S)NCCN2CCOCC2)c1O | 3.05
39 | CCOc1ccc(C2C3=C(CCCC3=O)N(CC(=O)O)C3=C2C(=O)CCC3)cc1 | 0.31
40 | COc1cc(/C=C2/C(=O)NN(c3cccc(Cl)c3)C2=O)cc(Br)c1O | -3.26
41 | O=C(CO/N=C/c1ccccc1O)NNC(=O)c1ccccc1Cl | -40.2
42 | COc1ccc2c(c1)C(C)=CC(C)(C)N2C(=O)Nc1ccccc1 | 0.44
43 | Oc1ccc(N2CCN(C(=S)NCc3ccccc3)CC2)cc1 | 0.35
44 | Cc1ccc2nc(-c3cccc(Br)c3)cc(C(=O)Nn3cnnc3)c2c1 | -9.17
45 | CN(C)c1ccc(C(CC(=O)O)C(=O)O)cc1 (stereo not drawn) | -7.14
46 | CC(OC(=O)c1ccc2noc(-c3ccccc3)c2c1)C(N)=O (stereo not drawn) | 2.03

Row | SMILES | inhibition [%]
47 | NC(=O)C1CCN(C(=O)/C(=C/c2ccco2)NC(=O)c2ccccc2)CC1 | -6.56
48 | Cc1cccc(NC(=O)c2sc3nc(N4CCOCC4)c4c(c3c2N)CCCC4)c1 | -1.63
49 | CSc1n[nH]c(=S)n1N | -0.69
50 | CC(C)(C)NC(=O)C(c1ccncc1)N(C(=O)CNC(=O)c1ccco1)c1ccc2c(c1)OCO2 (stereo not drawn) | -6.31
51 | Cc1nc2nc[nH]n2c(=O)c1C/C=C/c1ccccc1 | -4.98
52 | COc1ccc(N/C=C(\C2OC(=O)c3ccccc32)[N+](=O)[O-])cc1 (stereo not drawn) | -5.34
53 | c1ccc2c(c1)OCC(c1nn3cnnc3s1)O2 (stereo not drawn) | 2.86
54 | COc1cc(/C=N/Nc2nn3cnnc3c3ccccc23)cc(OC)c1OC | 3.85
55 | ClC1(Cl)CC1CSc1ncn[nH]1 (stereo not drawn) | -4.69
56 | S=c1[nH]nc2c3c4c(sc3ncn12)CCCC4 | -1.23
57 | Cc1ccc(-c2noc(CC(c3ccccc3)c3ccccc3)n2)cc1 | 2.35
58 | CC(/C=C/C1(O)C(C)CC(=O)CC1(C)C)OC1OC(CO)C(O)C(O)C1O (stereo not drawn) | -6.26
59 | Cc1cc2c(C)nc(N/N=C/c3ccccc3)nc2o1 | 3.67
60 | O=C1CCCCN1CCCC(=O)N1CCCC(Nc2ccc(F)cc2)C1 (stereo not drawn) | -1.53
61 | O=c1nc(N/N=C/c2ccco2)cn[nH]1 | 8.33
62 | O=C(COc1ccc([N+](=O)[O-])cc1Cl)Nn1cnnc1 | -1.51
63 | O=C(Nc1ccccc1Cl)Nn1cnnc1 | -5.2
64 | COc1ccc(OC)c(Nc2nc(-c3ccc(O)c(O)c3)cs2)c1 | 4.97
65 | Cc1cc2nc3c(=O)n(Cc4ccccc4)c(=O)[nH]c3nc2cc1N | 2.68
66 | Cc1cc(-c2ccc(/C=N/n3cnnc3)o2)c([N+](=O)[O-])cc1C | 1.38
67 | O=C(CC(n1cncn1)C(Cl)(Cl)Cl)c1ccc([N+](=O)[O-])cc1 (stereo not drawn) | 1.47
68 | Cc1ccc(Cl)cc1-c1ccc(/C=N/n2cnnc2)o1 | 3.57
69 | COc1cc(S(=O)(=O)Nc2ncn[nH]2)ccc1Cl | 0.28

Row | SMILES | inhibition [%]
70 | O=[N+]([O-])c1ccc(N2CCN(c3ccc(O)cc3)CC2)c(Cl)c1 | 0.99
71 | COc1cccc2cc(-c3cc(=O)oc4cc(C)c(O)cc34)oc12 | -0.83
72 | CC(=O)N(c1ccc2oc(=O)sc2c1)S(=O)(=O)c1ccc(C)cc1 | -0.05
73 | O=S(=O)(c1ccc(NC(=S)NN=C(C2CC2)C2CC2)cc1)N1CCOCC1 | 0.19
74 | COc1cc(NC(=S)N2CCCC(C)C2)c(OC)cc1Cl (stereo not drawn) | -10.4
75 | Cc1ccsc1/C=N/Nc1ccc(Cl)nn1 | 0.84
76 | COc1ccccc1-c1nnc(SCC(=O)Nc2cc(C)on2)o1 | 8.93
77 | O=C(N/N=C/c1ccc(O)c(O)c1)C1c2ccccc2Oc2ccccc21 | -5.02
78 | O=C(CN1CCN(S(=O)(=O)c2cc(Cl)ccc2Cl)CC1)c1ccc(O)c(O)c1 | -1.56
79 | O=C(Cn1c[n+](CC(=O)c2ccc([N+](=O)[O-])cc2)cn1)c1ccc([N+](=O)[O-])cc1 | 13.7
80 | Cc1ccc(NC(=O)c2c(NC(=O)CCC(=O)O)sc3c2CCCCC3)cc1 | 5.04
81 | CC/C(C)=N/Nc1nc2sc3c(c2c(=O)[nH]1)CC(C)(C)OC3 | 2.48
82 | Cn1sc(=O)c2cc(S(=O)(=O)NC3CC3)ccc21 | -0.58
83 | CCOc1ccc(-n2c(O)c(/C=N/Nc3nnc(C)c(=O)[nH]3)c3ccccc3c2=O)cc1 | -0.55
84 | Oc1cccc(/C=N/Nc2ccc(Cl)nn2)c1O | 2.12
85 | Cc1c(CC(=O)N2CCN(C(=O)C3COc4ccccc4O3)CC2)c(=O)oc2c(O)c(O)ccc12 (stereo not drawn) | 0.56
86 | O=C(CSC(=S)N1CCOCC1)c1cc(Br)cc(Br)c1O | -2.37
87 | CNC(=O)c1c(NC(NC(=O)c2ccco2)C(=O)c2ccc(Cl)cc2)sc2c1CCCC2 (stereo not drawn) | -3.32
88 | N#CCC(=O)N/N=C/c1ccc(SCC(=O)Nc2ccccc2)o1 | -1.02
89 | CC(=O)c1ccc(NC(=O)CCc2nnc3ccc(NCc4ccco4)nn23)cc1 | -4.62
90 | c1ccc(-c2ccc3c(c2)NC(C2Nc4cc(-c5ccccc5)ccc4O2)O3)cc1 (stereo not drawn) | 0.56
91 | CCN(CC)S(=O)(=O)c1cc([N+](=O)[O-])ccc1NNC(=O)Nc1ccccc1 | 5.14
92 | COc1cc(Br)cc(/C=N/c2ncn[nH]2)c1O | -0.48

Row | SMILES | inhibition [%]
93 | Oc1c(C(c2ccco2)N2CCC3(CC2)OCCO3)sc2ncnn12 (stereo not drawn) | -2.01
94 | Cc1onc(-c2ccccc2)c1C(=O)NNC(=S)NC(=O)c1ccc(F)cc1 | 3.64
95 | O=C(CSc1ncn[nH]1)Nc1nc(-c2cccc([N+](=O)[O-])c2)cs1 | 1.01
96 | COc1ccc(/C=N/Nc2nc3ccccc3o2)cc1OC | -3.54
97 | Cc1cc([N+](=O)[O-])c(-c2ccc(/C=N/n3cnnc3)o2)cc1Cl | 5.55
98 | O=C(CSc1ncn[nH]1)Nc1nsc(-c2ccccc2)n1 | 1.95
99 | NC(=O)c1c(Nc2nc3c(F)cccc3s2)sc2c1CCCC2 | 3.61
100 | CCOC(=O)NNc1cc(C(F)(F)F)ccn1 | 4.25
101 | Cc1cc(/C=N/Nc2ccc([N+](=O)[O-])cn2)c(C)n1-c1cccc(C(=O)O)c1 | 3.84
102 | S=c1[nH]c(-c2cccs2)cn1-c1ccccc1 | -4.9
103 | Cc1nccn1CC(=O)N/N=C/c1ccc(O)c(O)c1 | 5.14
104 | Oc1ccc(-c2csc(Nc3cccnc3)n2)cc1 | 6.56
105 | O=C(NNC(=O)c1ccco1)Nc1ccccc1 | 2.81
106 | CCOCCCNC(=O)c1ccc(CS(=O)(=O)c2cccc(C(F)(F)F)c2)o1 | -1.17
107 | ONC(=Nc1ccccc1)c1ccccc1Cl | 1.1
108 | CCN1/C(=C/C(=S)Nc2ccccc2)Sc2ccccc21 | 0.64
109 | OCCN1CCN(C(=S)c2ccc(-c3ccccc3)cc2)CC1 | -0.85
110 | CCn1c(CNS(=O)(=O)c2ccc(Cl)cc2)n[nH]c1=S | 1.4
111 | CC1(C)CC(=O)C/C(=N\NC(=O)c2cccs2)C1 | -0.13
112 | Cc1ccnc(-n2sc3ccccc3c2=O)n1 | -1.29
113 | Cc1nnc(SCC(=O)Nn2cnnc2)s1 | 1.95
